NR3A LBD binder – modulators (binders) of human NR3A ligand-binding domain; NR3A LBD differential scanning fluorimetry, Tm shift; 0% = protein alone, 100% = glycine-bound protein; Tm shift relative to glycine control, % at 25 µM; hit rate 2.5% among 340,000;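 active = melting temperature shift of at least 10% of the positive control shift, at one fixed dose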
SENP1 FRET inh – blocks the human SENP1 SUMO protease catalytic domain; hit rate 0.21% among 360,000; recombinant SENP1 catalytic domain, CyPet-SUMO1-YPet FRET cleavage; AID 624204; inhibition, % at 10 µM;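 active = inhibition at least 30% at 10 µM, raw YFP signal under a set limit, fluorescence ratio 0.5 to 1.5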;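 note: 0% = enzyme with DMSO and 100% = no enzyme wells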
Target sequence (Q9P0U3 419-644 limits assumed): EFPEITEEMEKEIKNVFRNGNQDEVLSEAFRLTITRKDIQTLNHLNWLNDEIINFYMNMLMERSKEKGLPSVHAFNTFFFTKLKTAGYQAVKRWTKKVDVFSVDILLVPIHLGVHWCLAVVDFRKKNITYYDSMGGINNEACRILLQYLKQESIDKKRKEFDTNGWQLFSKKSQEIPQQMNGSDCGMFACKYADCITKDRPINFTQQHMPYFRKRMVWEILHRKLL
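Material – human SENP1 catalytic domain · Input – SENP1 enzyme, 20 pM final · Compound dosing – single concentration of 10 µM compound, 0.5% DMSO final · Timing – enzyme reaction for 50 min at room temperature, dark · Measured by – FRET fluorescence in CFP and YFP emission channels · Control set – no-enzyme wells low, DMSO-plus-enzyme wells high control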
EBI2 block – blocks human EBI2 receptor beta-arrestin signaling; P32249; EBI2 beta-arrestin recruitment, luminescence, 7a,25-OHC stimulated; inhibition, % at 5 µM; hit rate 0.81% among 360,000; in the data active = inhibition above about 38%;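 note: enzyme fragment complementation signal reports receptor beta-arrestin coupling in cells; 0% = agonist plus DMSO wells and 100% = wells without agonist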
MPTP block – blocks calcium-induced mitochondrial swelling; isolated mouse mitochondria, Ca2+ swelling absorbance, 30 min; inhibition, % at 10 µM; hit rate 1.4% among 360,000;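 active = inhibition of 50% or more, scaled per plate between neutral and stimulator controls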;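 note: 0% = DMSO wells given calcium and 100% = 1 mM EGTA wells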
EBI2 conf – confirmation of human EBI2 receptor antagonists. EBI2 beta-arrestin luminescence, 7a,25-OHC antagonism. AID 651997. shares compounds with EBI2 block. inhibition, % at 5 µM. hit rate 29% among 2,400;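 active = inhibition of at least 50%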
EBI2 agonist – activates EBI2, counter-screen for EBI2 antagonists. AID 652000. activation, % at 5 µM. 2,400 tested, under 10 active. shares compounds with EBI2 block. EBI2-expressing cells, agonist mode, luminescence, 60 min; 0% vehicle, 100% 7α,25-dihydroxycholesterol control;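 active = activation of at least 50%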
bGal cs – counter-screen for EBI2 antagonists: E. coli beta-galactosidase inhibition; shares compounds with EBI2 block; purified beta-galactosidase, luminescent Galacton Star, 15 min; inhibition, % at 5 µM; hit rate 1% among 2,400;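 active = replicate-average signal at least 3 plate SD below neutral wells, shown as high inhibition, flagging enzyme-inhibiting false positives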;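 note: 0% = DMSO wells with enzyme and 100% = wells lacking enzyme; higher means stronger loss of beta-gal luminescence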
Numbers without * were called inactive; / = no result given. Only some compounds are listed: those with a hit (about 4.4% of all), similar ones and a draw of the others.

SMILES | NR3A LBD binder | SENP1 FRET inh | EBI2 block | MPTP block | EBI2 conf | EBI2 agonist | bGal cs
COc1cccc(CNC(=O)C(=O)NCC2CCCN2S(=O)(=O)c2cc(C)ccc2C)c1 (centres undefined) | 1 | 0 | 3 | -1 | / | / | /
O=C1C=C(c2ccc3c(c2)oc2ccccc23)C[C@@H](c2ccc3c(c2)OCO3)C1 | -3 | 0 | 71* | 0 | 64* | 1 | -3
CSc1nc2ccc(NC(=O)c3ccc(=O)[nH]c3)cc2s1 | -5 | -1 | 4 | -1 | / | / | /
COc1ccc(OCC(=O)N2CCN(c3cccc(C(F)(F)F)c3)CC2)cc1 | -1 | -2 | 70* | 0 | 51* | -2 | -12
COc1ccc(N2C(N)=NC(N)=NC23CCCC3)cc1 | 1 | 1 | -3 | -3 | / | / | /
CC1=C(C(=O)NC2CCCc3c2cnn3-c2cccc(C)c2C)OCCO1 (centres undefined) | 1 | 1 | -8 | 11 | / | / | /
COC(=O)c1c(-c2ccc(OC)cc2)oc2ccc(-c3ccc(OC)nc3)cc12 | 0 | 2 | 37 | 2 | / | / | /
CCOC(=O)c1c(C)[nH]c(C)c1C(=O)COC(=O)c1cccc(S(=O)(=O)NC)c1 | 0 | -6 | 4 | 0 | / | / | /
COc1ccccc1N(C(=O)c1ccncc1)c1nc(-c2ccc([N+](=O)[O-])cc2)cs1 | -3 | 3 | 55* | 0 | 74* | 1 | 1
Cc1nc(C)c(-c2csc(Nc3ccc(C(=O)O)c(O)c3)n2)s1 | -1 | -1 | 4 | -1 | / | / | /
Cc1ccc2oc(C(=O)N3CCC(O)(c4ccccc4)CC3)c(C)c2c1 | -2 | 2 | 84* | -1 | 78* | 1 | 3
CCCn1c(SCC(=O)NC2CCCCC2C)n[nH]c1=O (centres undefined) | -4 | 3 | -1 | -1 | / | / | /
CC(C)(C)OC(=O)N(CCc1ccccc1)Cc1ccc(OCc2cccc(NC(=O)/C=C/c3ccccc3)c2)cc1 | 1 | 4 | 59* | 1 | 15 | 1 | 5
Cc1cc(=O)nc2c3ccccc3n(CC(=O)NCCCN3CCCCC3C)n12 (centres undefined) | 0 | -2 | 7 | 0 | / | / | /
COc1ccc(C(=O)N/N=C/c2cc(Br)ccc2O)cc1OC | -33 | -43 | -1 | 6 | / | / | /
Cc1ccc(C(C)C)c(OCC(=O)N2CCN(c3ncccn3)CC2)c1 | 0 | 0 | 48* | -1 | 44 | 0 | 0
CC1(c2ccc3ccccc3c2)NC(=O)N(CC(=O)NCc2cccs2)C1=O (centres undefined) | 1 | 0 | 7 | 1 | / | / | /
CCOC(=O)N1CCN(C(=O)COc2ccc(Br)cc2Cl)CC1 | 1 | 2 | 62* | 1 | 28 | 1 | 2
Cc1ccc(CNC(=O)C2CCN(S(=O)(=O)c3cccnc3)CC2)cc1 | 3 | 3 | 52* | 2 | 44 | 2 | 5
N#CCCn1cc(/C=C(\C#N)c2nc3ccccc3s2)c(-c2ccc(F)cc2)n1 | -9 | -52 | 46* | 1 | 34 | -1 | -19
CCc1ccc(C2CC(c3ccc(Cl)cc3)=NNC2=O)cc1 (centres undefined) | 0 | 2 | 61* | 1 | 48 | 1 | 0
COc1ccc2nc(C)cc(SCC(=O)NNC(=O)COc3ccccc3)c2c1 | -3 | 1 | 48* | 4 | 20 | -1 | -6
Cn1cc([N+](=O)[O-])c(C(=O)Nc2cc(Oc3ccccc3)cc([N+](=O)[O-])c2)n1 | 9 | 0 | 12 | 1 | / | / | /
C/C(C/C(C)=C1/SC(=S)NC1=O)=C1\SC(=S)NC1=O | 0 | -2 | -7 | -1 | / | / | /
COc1ccc([C@H]2CC(=O)C=C(c3ccc(Cl)c(F)c3)C2)cc1 | 1 | 2 | 51* | -1 | 52* | -1 | -6
CCCOc1ccc(C(=O)N2CCN(Cc3ccc4c(c3)OCO4)CC2)cc1 | 2 | 1 | 78* | -1 | 54* | -1 | -10
CS(=O)(=O)N(Cc1ccccc1)c1ccc(C(=O)Nc2ccc3c(c2)OCO3)cc1 | -13 | 3 | 23 | 0 | / | / | /
